From ChEMBL document CHEMBL4229344 (Eur J Med Chem, 2018)

Key:
[1] = system: Phosphatidylinositol 4,5-bisphosphate 3-kinase catalytic subunit alpha isoform (Homo sapiens), P42336 [M1043I]; experiment: Binding affinity to human partial length PIK3CA M1043I mutant (R108 to N1068 residues) expressed in mammalian expression system assessed as residual binding level at 1 uM by Kinomescan method relative to control
Procedure, shortened: (§1)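 Kinome-wide single-concentration binding screen (KINOMEscan) at 1 μM against a panel of 468 purified kinases and mutants. Read-out is relative binding of each kinase compared with control. Selectivity across the panel was summarised as an S(10) score.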

[2] = molecular target: Tyrosine-protein kinase JAK2 (Homo sapiens) (UniProt O60674); experiment: Binding affinity to wild-type human partial length JAK2 JH1 catalytic domain (A829 to G1132 residues) expressed in mammalian expression system assessed as residual binding level at 1 uM by Kinomescan method relative to control
[3] = system: Epidermal growth factor receptor (Homo sapiens), P00533 [UNDEFINED MUTATION]; experiment: Binding affinity to human partial length EGFR L747-E749del/A750P mutant expressed in bacterial expression system assessed as residual binding level at 1 uM by Kinomescan method relative to control; procedure, shortened: as §1
[4] = molecular target: Interleukin-1 receptor-associated kinase 3 (Homo sapiens) (UniProt Q9Y616); experiment: Binding affinity to wild-type human partial length IRAK3 (V147 to E596 residues) expressed in bacterial expression system assessed as residual binding level at 1 uM by Kinomescan method relative to control
[5] = molecular target: Serine/threonine-protein kinase NLK (Homo sapiens) (UniProt Q9UBE8); experiment: Binding affinity to wild-type human full length NLK (M13 to E527 residues) expressed in bacterial expression system assessed as residual binding level at 1 uM by Kinomescan method relative to control
Sequence of Serine/threonine-protein kinase NLK (Homo sapiens) (Q9UBE8 whole entry, the tested form may be a part): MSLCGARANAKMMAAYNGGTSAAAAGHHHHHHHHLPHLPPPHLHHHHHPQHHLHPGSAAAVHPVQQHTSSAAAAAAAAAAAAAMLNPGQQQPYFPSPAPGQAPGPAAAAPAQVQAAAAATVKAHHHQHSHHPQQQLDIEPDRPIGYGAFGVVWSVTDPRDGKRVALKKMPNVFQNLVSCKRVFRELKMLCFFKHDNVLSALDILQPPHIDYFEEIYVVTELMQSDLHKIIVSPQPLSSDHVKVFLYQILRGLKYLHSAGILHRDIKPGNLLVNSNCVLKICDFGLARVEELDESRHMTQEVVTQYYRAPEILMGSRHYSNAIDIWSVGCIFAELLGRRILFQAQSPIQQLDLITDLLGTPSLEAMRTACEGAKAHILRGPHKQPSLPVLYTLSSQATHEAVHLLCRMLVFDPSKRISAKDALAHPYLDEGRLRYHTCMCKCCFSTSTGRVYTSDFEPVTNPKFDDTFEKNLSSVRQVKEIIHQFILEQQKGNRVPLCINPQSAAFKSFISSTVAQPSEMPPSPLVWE
Procedure, shortened: (§2)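 KINOMEscan competition binding against 468 purified kinases/mutants, test compound at 1 µM; residual binding relative to control.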

[6] = molecular target: Serine/threonine-protein kinase TAO2 (Homo sapiens) (UniProt Q9UL54); experiment: Binding affinity to wild-type human partial length TAOK2 (M1 to A320 residues) expressed in mammalian expression system assessed as residual binding level at 1 uM by Kinomescan method relative to control
[7] = molecular target: Insulin receptor-related protein (Homo sapiens) (UniProt P14616); experiment: Binding affinity to wild-type human partial length INSRR (R950 to E1278 residues) expressed in bacterial expression system assessed as residual binding level at 1 uM by Kinomescan method relative to control
[8] = molecular target: Tyrosine-protein kinase Fgr (Homo sapiens) (UniProt P09769); experiment: Binding affinity to wild-type human partial length FGR (L233 to T529 residues) expressed in bacterial expression system assessed as residual binding level at 1 uM by Kinomescan method relative to control
Procedure, shortened: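 Kinome-wide competition binding screen against a panel of 468 purified kinases/mutants, with the test compound at a single concentration of 1 μM. Read-out is the relative binding activity of each kinase in the presence of compound.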

[9] = molecular target: Mitogen-activated protein kinase 15 (Homo sapiens) (UniProt Q8TD08); experiment: Binding affinity to wild-type human partial length ERK8 (M1 to P437 residues) expressed in bacterial expression system assessed as residual binding level at 1 uM by Kinomescan method relative to control
[10] = molecular target: Serine/threonine-protein kinase mTOR (Homo sapiens) (UniProt P42345); experiment: Binding affinity to wild-type human partial length MTOR (L1382 to W2549 residues) expressed in mammalian expression system assessed as residual binding level at 1 uM by Kinomescan method relative to control
[11] = molecular target: Mitogen-activated protein kinase kinase kinase 10 (Homo sapiens) (UniProt Q02779); experiment: Binding affinity to wild-type human partial length MLK2 (V52 to W380 residues) expressed in bacterial expression system assessed as residual binding level at 1 uM by Kinomescan method relative to control
[12] = molecular target: cGMP-dependent protein kinase 2 (Homo sapiens) (UniProt Q13237); experiment: Binding affinity to wild-type human partial length PRKG2 (S422 to F762 residues) expressed in mammalian expression system assessed as residual binding level at 1 uM by Kinomescan method relative to control
[13] = molecular target: Mitogen-activated protein kinase kinase kinase 1 (Homo sapiens) (UniProt Q13233); experiment: Binding affinity to wild-type human partial length MAP3K1 (L1202 to W1512 residues) expressed in mammalian expression system assessed as residual binding level at 1 uM by Kinomescan method relative to control
Sequence of Mitogen-activated protein kinase kinase kinase 1 (Homo sapiens) (Q13233 whole entry, the tested form may be a part): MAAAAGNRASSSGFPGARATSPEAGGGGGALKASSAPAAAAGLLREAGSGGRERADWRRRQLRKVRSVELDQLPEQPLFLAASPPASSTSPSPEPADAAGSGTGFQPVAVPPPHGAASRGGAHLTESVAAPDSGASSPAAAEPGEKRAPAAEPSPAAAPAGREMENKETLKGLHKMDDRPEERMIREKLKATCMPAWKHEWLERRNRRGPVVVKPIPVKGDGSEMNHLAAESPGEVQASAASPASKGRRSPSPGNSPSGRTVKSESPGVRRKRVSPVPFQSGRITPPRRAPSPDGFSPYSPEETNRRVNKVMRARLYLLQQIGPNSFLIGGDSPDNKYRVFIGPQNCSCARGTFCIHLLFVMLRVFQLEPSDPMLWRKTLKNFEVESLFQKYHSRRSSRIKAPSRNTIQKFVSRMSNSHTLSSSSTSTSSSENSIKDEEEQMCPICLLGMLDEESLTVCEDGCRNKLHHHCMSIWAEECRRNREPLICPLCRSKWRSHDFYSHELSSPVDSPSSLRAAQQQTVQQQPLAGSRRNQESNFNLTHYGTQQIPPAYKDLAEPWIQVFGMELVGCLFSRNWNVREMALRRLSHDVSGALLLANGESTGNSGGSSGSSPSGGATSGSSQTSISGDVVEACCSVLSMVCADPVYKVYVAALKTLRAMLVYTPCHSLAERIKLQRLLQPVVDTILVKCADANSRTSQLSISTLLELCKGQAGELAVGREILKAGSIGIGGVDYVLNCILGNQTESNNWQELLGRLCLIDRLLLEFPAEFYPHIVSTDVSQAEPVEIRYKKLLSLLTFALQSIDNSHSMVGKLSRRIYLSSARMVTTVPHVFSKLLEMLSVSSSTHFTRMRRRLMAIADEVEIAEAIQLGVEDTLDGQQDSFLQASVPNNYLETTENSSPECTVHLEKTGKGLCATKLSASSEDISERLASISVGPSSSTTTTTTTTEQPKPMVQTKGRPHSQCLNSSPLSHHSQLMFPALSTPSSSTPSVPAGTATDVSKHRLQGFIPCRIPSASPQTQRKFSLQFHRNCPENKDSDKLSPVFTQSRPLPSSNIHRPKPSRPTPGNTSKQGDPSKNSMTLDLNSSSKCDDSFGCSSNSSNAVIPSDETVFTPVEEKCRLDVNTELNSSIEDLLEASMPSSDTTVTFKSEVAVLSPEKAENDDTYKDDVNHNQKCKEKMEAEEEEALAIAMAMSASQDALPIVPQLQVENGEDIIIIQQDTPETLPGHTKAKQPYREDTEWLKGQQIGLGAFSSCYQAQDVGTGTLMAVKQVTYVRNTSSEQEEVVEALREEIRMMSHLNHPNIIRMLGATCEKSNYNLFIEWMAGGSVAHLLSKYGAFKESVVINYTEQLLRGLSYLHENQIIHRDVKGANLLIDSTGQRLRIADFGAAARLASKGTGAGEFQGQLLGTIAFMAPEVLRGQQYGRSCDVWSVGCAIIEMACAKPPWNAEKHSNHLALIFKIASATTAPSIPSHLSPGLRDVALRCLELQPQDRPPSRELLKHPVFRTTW

[14] = system: Mus musculus; experiment: Toxicity in nu/nu mouse xenografted with human EOL-1 cells assessed as change in body weight at 25 to 100 mg/kg/day, ip; format: organism-based; conditions: in vivo
Procedure, shortened: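 Female nu/nu mice, 6 weeks old, implanted subcutaneously in the right flank with 5 million EOL-1 cells in PBS/Matrigel 1:1. At tumour size 200–400 mm³, mice randomised into groups of 6 and given daily IP doses of 25, 50 or 100 mg/kg in 0.5% methylcellulose/0.4% Tween80, or vehicle, for 14 days. Body weight measured daily and normalised to initial weight; mean ± SEM.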

[15] = molecular target: Mitogen-activated protein kinase kinase kinase 9 (Homo sapiens) (UniProt P80192); experiment: Binding affinity to wild-type human partial length MLK1 (V88 to W426 residues) expressed in bacterial expression system assessed as residual binding level at 1 uM by Kinomescan method relative to control
[16] = molecular target: SRSF protein kinase 1 (Homo sapiens) (UniProt Q96SB4); experiment: Binding affinity to wild-type human full length SRPK1 (M1 to S655 residues) expressed in bacterial expression system assessed as residual binding level at 1 uM by Kinomescan method relative to control; procedure, shortened: as §2
Sequence of SRSF protein kinase 1 (Homo sapiens) (Q96SB4 whole entry, the tested form may be a part): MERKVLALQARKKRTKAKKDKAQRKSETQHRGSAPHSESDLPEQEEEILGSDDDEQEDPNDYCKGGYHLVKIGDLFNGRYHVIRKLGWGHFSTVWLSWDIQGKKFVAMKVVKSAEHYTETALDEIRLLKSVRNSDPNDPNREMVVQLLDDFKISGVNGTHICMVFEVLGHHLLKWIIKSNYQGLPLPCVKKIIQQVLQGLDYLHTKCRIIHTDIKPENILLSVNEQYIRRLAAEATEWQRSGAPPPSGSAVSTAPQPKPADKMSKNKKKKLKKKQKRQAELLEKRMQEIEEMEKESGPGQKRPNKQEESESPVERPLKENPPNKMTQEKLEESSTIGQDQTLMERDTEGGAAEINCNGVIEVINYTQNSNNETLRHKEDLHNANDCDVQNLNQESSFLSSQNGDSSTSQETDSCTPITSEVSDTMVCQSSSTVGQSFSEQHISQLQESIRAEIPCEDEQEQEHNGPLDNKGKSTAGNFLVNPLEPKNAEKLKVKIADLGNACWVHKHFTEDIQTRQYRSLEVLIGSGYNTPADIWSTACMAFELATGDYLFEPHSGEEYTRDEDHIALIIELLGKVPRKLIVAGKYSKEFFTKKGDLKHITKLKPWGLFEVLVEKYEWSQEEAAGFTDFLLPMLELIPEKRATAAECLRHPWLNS

[17] = molecular target: Vascular endothelial growth factor receptor 2 (Homo sapiens) (UniProt P35968)
Sequence of Vascular endothelial growth factor receptor 2 (Homo sapiens) (P35968 whole entry, the tested form may be a part): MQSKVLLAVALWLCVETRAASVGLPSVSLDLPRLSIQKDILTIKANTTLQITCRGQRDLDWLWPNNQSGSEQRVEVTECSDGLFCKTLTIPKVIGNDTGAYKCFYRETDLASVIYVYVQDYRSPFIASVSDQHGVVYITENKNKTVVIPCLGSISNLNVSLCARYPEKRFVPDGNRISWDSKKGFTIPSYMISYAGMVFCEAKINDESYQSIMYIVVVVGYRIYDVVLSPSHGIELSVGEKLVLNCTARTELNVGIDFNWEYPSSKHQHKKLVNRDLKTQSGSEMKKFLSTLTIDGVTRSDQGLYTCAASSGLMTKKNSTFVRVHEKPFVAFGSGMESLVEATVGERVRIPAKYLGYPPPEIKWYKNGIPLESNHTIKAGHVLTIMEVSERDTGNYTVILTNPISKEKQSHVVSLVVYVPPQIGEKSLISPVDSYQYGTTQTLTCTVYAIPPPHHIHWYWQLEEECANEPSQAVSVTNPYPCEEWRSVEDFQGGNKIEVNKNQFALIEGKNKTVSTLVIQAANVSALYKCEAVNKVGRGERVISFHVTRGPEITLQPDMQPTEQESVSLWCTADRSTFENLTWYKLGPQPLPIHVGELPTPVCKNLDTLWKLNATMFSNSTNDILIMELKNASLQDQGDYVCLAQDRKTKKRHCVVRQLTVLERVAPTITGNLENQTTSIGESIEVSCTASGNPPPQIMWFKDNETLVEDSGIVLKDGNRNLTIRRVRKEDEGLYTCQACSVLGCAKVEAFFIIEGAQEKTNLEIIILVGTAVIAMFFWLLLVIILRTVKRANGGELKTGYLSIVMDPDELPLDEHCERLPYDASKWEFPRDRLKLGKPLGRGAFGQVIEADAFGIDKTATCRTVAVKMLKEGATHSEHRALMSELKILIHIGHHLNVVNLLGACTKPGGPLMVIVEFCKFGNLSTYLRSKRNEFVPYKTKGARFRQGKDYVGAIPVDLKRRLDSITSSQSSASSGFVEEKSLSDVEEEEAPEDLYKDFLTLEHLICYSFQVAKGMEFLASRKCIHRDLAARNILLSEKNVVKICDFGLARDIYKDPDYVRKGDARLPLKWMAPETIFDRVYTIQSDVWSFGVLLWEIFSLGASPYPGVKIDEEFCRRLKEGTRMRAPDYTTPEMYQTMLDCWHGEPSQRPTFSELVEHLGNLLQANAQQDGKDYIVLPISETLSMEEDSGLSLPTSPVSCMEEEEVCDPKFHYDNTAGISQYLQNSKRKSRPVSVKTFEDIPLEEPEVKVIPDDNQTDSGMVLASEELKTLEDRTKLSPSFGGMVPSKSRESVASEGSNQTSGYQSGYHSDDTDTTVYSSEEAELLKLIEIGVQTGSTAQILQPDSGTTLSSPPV

[18] = system: Tyrosine-protein kinase ABL1 (Homo sapiens), P00519 [M351T]; experiment: Binding affinity to human phosphorylated ABL1 M351T mutant (S229 to K512 residues) expressed in mammalian expression system assessed as residual binding level at 1 uM by Kinomescan method relative to control
Procedure, shortened: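 Single-concentration (1 μM) competition-binding screen run by KINOMEscan against a panel of 468 purified kinases and mutants. The read-out is the relative binding activity of the test compound to each kinase.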

[19] = molecular target: Receptor-interacting serine/threonine-protein kinase 4 (Homo sapiens) (UniProt P57078); experiment: Binding affinity to wild-type human partial length RIPK4 (M1 to V303 residues) expressed in mammalian expression system assessed as residual binding level at 1 uM by Kinomescan method relative to control
Sequence of Receptor-interacting serine/threonine-protein kinase 4 (Homo sapiens) (P57078 whole entry, the tested form may be a part): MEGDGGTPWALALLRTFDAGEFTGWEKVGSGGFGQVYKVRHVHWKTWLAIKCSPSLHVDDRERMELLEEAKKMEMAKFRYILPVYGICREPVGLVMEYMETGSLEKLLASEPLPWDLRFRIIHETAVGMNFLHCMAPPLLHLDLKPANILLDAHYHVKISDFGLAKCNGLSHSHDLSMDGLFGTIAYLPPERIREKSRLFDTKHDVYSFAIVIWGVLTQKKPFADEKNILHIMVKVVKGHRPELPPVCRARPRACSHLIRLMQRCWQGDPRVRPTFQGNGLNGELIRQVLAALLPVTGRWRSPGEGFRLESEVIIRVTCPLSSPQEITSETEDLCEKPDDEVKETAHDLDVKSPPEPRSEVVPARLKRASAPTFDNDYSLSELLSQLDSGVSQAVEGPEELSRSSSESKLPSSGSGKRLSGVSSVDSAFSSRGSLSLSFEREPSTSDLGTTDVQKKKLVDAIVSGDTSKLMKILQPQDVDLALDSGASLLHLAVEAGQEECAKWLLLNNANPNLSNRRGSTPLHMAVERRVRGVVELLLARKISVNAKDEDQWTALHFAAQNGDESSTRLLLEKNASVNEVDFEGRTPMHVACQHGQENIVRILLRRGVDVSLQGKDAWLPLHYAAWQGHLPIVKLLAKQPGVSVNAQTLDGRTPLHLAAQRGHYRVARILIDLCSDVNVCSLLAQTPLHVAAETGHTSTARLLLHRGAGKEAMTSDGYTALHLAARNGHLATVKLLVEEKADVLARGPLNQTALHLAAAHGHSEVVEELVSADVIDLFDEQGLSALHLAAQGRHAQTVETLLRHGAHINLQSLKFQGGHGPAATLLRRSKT

[20] = molecular target: Transient receptor potential cation channel subfamily M member 6 (Homo sapiens) (UniProt Q9BX84); experiment: Binding affinity to wild-type human partial length TRPM6 (Q1723 to I1998 residues) expressed in mammalian expression system assessed as residual binding level at 1 uM by Kinomescan method relative to control
[21] = molecular target: Tyrosine-protein kinase Fer (Homo sapiens) (UniProt P16591); experiment: Binding affinity to wild-type human partial length FER (S542 to T822 residues) expressed in bacterial expression system assessed as residual binding level at 1 uM by Kinomescan method relative to control

Cc1ccc(NC(=O)c2ccc(CN(CCN(C)C)C(=O)c3cccnc3)cc2)cc1Nc1nccc(-c2cccnc2)n1
Activity [1]: 100% | Activity [2]: 95% | Activity [3]: 77% | Activity [4]: 100% | Activity [5]: 82% | Activity [6]: 77% | Activity [7]: 96% | Activity [8]: 91% | Activity [9]: 71% | Activity [10]: 100% | Activity [11]: 96% | Activity [12]: 100% | Activity [13]: 88% | Activity [14]: Toxic | Activity [15]: 88% | Activity [16]: 92% | GI50 [17]: > 10 µM | Activity [18]: 77% | Activity [19]: 97% | Activity [20]: 100% | Activity [21]: 100%
